Test results from ChEMBL document CHEMBL1128295 (J Med Chem, 1995).
“And” between values parts separate entries of the source, which are not always exact repeats. Equal entries are not always repeated. The source made the active and inactive calls. The calls are words filed in the database; no cut-off is given here.

Experiments:
[1] = molecular target: Histamine H1 receptor (Cavia porcellus) (UniProt P31389); assay: Contractile effect on isolated guinea pig ileal segments is a measure of H1 (histamine) receptor agonistic activity relative to histamine.; format: functional
[2] = molecular target: Histamine H1 receptor (Cavia porcellus) (UniProt P31389); assay: The H1 receptor-mediated nature of the ileum contractionhas been verified by competition experiments with the H1 receptor antagonist mepyramine; O=effect could be antagonized with 1 uM Mepyramine added to the bath solution when a plateau was re; format: functional, tissue-based
[3] = molecular target: Histamine H1 receptor (Cavia porcellus) (UniProt P31389); assay: H1-Histamine receptor agonism on guinea pig ileum as intrinsic activity given as 1.0 with respect to histamine (paired 't'test; p>0.05).; format: functional, tissue-based
[4] = molecular target: Histamine H1 receptor (Cavia porcellus) (UniProt P31389); assay: Contractile effect on isolated guinea pig ileal segments by H1 (histamine) receptor agonism.; format: functional
[5] = molecular target: Histamine H1 receptor (Cavia porcellus) (UniProt P31389); assay: Contractile effects on guinea pig aorta as histamine H1 receptor agonism; format: functional, tissue-based
In short: (§1)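 Endothelium-denuded 4–6 mm guinea pig thoracic aortic rings, isometric (preload 10 mN), modified Krebs-Henseleit, 37 °C, 95% O2/5% CO2. […] Cumulative curves with 30 μM corticosterone, 100 μM cimetidine, 0.1 μM (R,S)-propranolol and phentolamine present.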

[6] = molecular target: Histamine H1 receptor (Cavia porcellus) (UniProt P31389); assay: The H1 receptor-mediated nature of the ileum contractionhas been verified by competition experiments with the H1 receptor antagonist mepyramine; format: functional, tissue-based
[7] = molecular target: Histamine H1 receptor (Cavia porcellus) (UniProt P31389); assay: Contractile effect on isolated guinea pig aorta is a measure of H1 (histamine) receptor agonistic activity relative to histamine; format: functional, tissue-based; in short: as §1
[8] = molecular target: Histamine H1 receptor (Cavia porcellus) (UniProt P31389); assay: H1-Histamine receptor agonism on Guinea pig aorta was evaluated as Intrinsic activity given as 1.0 with respect to histamine (paired 't'test;p>0.05)(SEM 0.01-0.12); format: functional, tissue-based
[9] = molecular target: Histamine H1 receptor (Cavia porcellus) (UniProt P31389); assay: Contractile effects of compound on the guinea pig aorta as a measure of histamine H1 receptor agonism; f - effect could be antagonized with 1 pM mepyramine added to the bath solution when a plateau was reached.; format: functional, tissue-based; conditions: filed as agonist, in the assay text read “1 µM mepyramine” for “1 pM mepyramine”; in short: as §1
[10] = molecular target: Histamine H1 receptor (Cavia porcellus) (UniProt P31389); assay: H1-Histamine receptor agonism on Guinea pig aorta was evaluated as Intrinsic activity given as 1.0 with respect to histamine (paired 't'test;p>0.05); format: functional, tissue-based; in short: as §1
[11] = molecular target: Histamine H2 receptor (Cavia porcellus) (UniProt P47747); assay: Histamine H2 receptor agonism activity was determined on the isolated Guinea pig Atrium was determined as Intrinsic activity with respect to Histamine; format: functional
In short: (§2)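 Spontaneously beating guinea pig right atrium, isometric, resting force 5 mN, (R,S)-metoprolol 300 nM present throughout.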

[12] = molecular target: Histamine H2 receptor (Cavia porcellus) (UniProt P47747); assay: Histamine H2 receptor agonism activity was determined on the isolated Guinea pig Atrium was determined as pD'2; format: functional; in short: as §2
[13] = molecular target: Histamine H1 receptor (Mus musculus) (UniProt P70174); assay: In vivo binding of H1 receptor Agonists measured by binding of [3H]mepyramine to Mouse cerebral cortex at the dosage of ( 100 mg/kg(no. of mice treated= 3 ); conditions: at 100 mg/kg
[14] = molecular target: Histamine H1 receptor (Mus musculus) (UniProt P70174); assay: In vivo binding of H1 receptor Agonists measured by binding of [3H]-Mepyramine to Mouse cerebral cortex at the dosage of ( 300 mg/kg(no. of mice treated= 3 ); conditions: at 300 mg/kg
[15] = molecular target: Histamine H1 receptor (Mus musculus) (UniProt P70174); assay: In vivo binding of H1 receptor Agonists measured by binding of [3H]mepyramine to Mouse cerebral cortex at the dosage of ( 10 mg/kg(no. of mice treated=5 ); conditions: at 10 mg/kg
[16] = molecular target: Histamine H1 receptor (Mus musculus) (UniProt P70174); assay: In vivo binding of H1 receptor Agonists measured by binding of [3H]mepyramine to Mouse cerebral cortex at the dosage of ( 3 mg/kg(no. of mice treated=5 ); conditions: at 3 mg/kg
[17] = molecular target: Histamine H1 receptor (Mus musculus) (UniProt P70174); assay: In vivo binding of H1 receptor Agonists measured by binding of [3H]mepyramine to Mouse cerebral cortex at the dosage of ( 30 mg/kg(no. of mice treated= 5 ); conditions: at 30 mg/kg
[18] = molecular target: Histamine H1 receptor (Cavia porcellus) (UniProt P31389); assay: H1-Histamine receptor agonism on Guinea pig aorta was evaluated as Intrinsic activity given as 1.0 with respect to histamine (paired 't'test;p>0.05) (SEM 0.01-0.12); format: functional, tissue-based; in short: as §1
[19] = molecular target: Histamine H1 receptor (Cavia porcellus) (UniProt P31389); assay: H1-Histamine receptor agonism on Guinea pig aorta was evaluated as Intrinsic activity given as 1.0 with respect to histamine (paired 't'test;p>0.05) (SEM0.03-0.18); format: functional, tissue-based; in short: as §1
Cavia porcellus = species: Cavia porcellus; assay: Relative activity with respect to Histamine on guinea pig ileum..; format: functional
In short: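 Guinea pig ileum segments (either sex), 1.5 cm, mounted isotonically under 5 mN preload in Tyrode solution with 0.1 μM atropine, 95% O2/5% CO2 gassed, 37 °C. […] Potency is read from graphically analysed concentration–effect curves as geometric means.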

[20] = molecular target: Histamine H1 receptor (Cavia porcellus) (UniProt P31389); assay: The H1 receptor-mediated nature of the ileum contractionhas been verified by competition experiments with the H1 receptor antagonist mepyramine;O=effect could be antagonized with 1 uM Mepyramine added to the bath solution when a plateau was rea; format: functional, tissue-based

Sequence of Histamine H2 receptor (Cavia porcellus) (P47747 whole entry): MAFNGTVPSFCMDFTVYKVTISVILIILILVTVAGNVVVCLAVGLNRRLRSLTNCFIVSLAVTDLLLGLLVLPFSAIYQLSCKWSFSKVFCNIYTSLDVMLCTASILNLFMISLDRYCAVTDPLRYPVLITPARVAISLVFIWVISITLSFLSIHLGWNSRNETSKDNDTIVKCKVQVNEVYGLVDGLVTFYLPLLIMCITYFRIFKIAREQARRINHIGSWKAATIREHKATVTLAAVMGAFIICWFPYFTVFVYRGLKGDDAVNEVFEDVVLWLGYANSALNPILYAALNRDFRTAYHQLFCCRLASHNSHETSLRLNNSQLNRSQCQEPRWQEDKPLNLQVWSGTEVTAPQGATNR
Sequence of Histamine H1 receptor (Cavia porcellus) (P31389 whole entry): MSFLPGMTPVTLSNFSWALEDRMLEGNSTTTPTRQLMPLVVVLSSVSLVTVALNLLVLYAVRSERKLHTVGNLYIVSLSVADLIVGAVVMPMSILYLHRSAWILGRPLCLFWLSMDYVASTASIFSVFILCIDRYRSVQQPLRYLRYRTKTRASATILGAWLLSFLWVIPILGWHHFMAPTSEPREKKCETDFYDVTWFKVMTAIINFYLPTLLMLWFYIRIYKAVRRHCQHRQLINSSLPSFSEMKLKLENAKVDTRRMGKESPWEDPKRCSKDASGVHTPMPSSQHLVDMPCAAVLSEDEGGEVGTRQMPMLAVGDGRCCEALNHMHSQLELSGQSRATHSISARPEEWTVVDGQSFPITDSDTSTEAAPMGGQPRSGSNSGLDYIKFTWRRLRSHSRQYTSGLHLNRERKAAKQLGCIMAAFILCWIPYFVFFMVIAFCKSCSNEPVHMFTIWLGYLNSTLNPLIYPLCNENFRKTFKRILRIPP
Sequence of Histamine H1 receptor (Mus musculus) (P70174 whole entry, looked up): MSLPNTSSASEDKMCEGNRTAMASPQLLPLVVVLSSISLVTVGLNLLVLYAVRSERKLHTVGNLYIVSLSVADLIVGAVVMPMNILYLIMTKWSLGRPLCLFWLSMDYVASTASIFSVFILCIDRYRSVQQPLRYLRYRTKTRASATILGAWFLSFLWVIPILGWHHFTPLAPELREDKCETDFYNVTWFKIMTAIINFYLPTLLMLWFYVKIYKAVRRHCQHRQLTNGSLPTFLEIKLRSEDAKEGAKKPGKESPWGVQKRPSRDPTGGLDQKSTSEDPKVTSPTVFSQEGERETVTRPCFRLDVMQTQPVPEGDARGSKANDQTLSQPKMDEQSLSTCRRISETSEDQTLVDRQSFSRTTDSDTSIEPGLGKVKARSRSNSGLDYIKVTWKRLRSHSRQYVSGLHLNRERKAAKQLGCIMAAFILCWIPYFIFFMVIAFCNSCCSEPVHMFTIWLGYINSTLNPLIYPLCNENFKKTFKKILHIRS

Compound | Relative activity [1] | Intrinsic activity [3] | pD2 [4] | pKb [6] | Relative activity [7] [%] | other results
NCCc1c[nH]c(-c2ccc3ccccc3c2)n1 | 1% | 0.24 | 4.85 |  |  | pKb [2]: Active
NCCc1c[nH]c(-c2csc(Br)c2)n1 | 26% | 1 | 6.11 | 9.04 | 11 | pKb [5]: 8.63; Intrinsic activity [8]: 0.6
NCCc1c[nH]c(-c2cccc(OC(F)(F)F)c2)n1 | 54% | 1 | 6.43 | 8.92 |  | 
NCCc1c[nH]c(Cc2ccccc2Cl)n1 | 3% | 0.54 | 5.11 | 8.91 | 0.2 | pKb [9]: Agonist; Intrinsic activity [10]: 0.38
NCCc1c[nH]c(-c2cccc(Br)c2)n1 |  | 1 |  |  |  | Intrinsic activity [10]: 0.64; Intrinsic activity [11]: 0
NCCc1c[nH]c(Cc2cccc(Cl)c2)n1 | 2% | 0.76 | 4.88 | 8.81 | 0.4 | pKb [9]: Agonist; Intrinsic activity [10]: 0.51
NCCc1c[nH]c(-c2cccc(C(F)(F)F)c2)n1 | 128% | 1 | 6.81 | 9.14 | 94 | pD'2 [12]: 3.48; pKb [5]: 9.04; Control [13]: 112%; Intrinsic activity [10]: 0.8; Control [14]: 129%; Control [15]: 122%; Control [16]: 101%; Intrinsic activity [11]: 0; Control [17]: 98%
Cc1cccc(-c2nc(CCN)c[nH]2)c1 | 15% | 1 | 5.87 | 9.04 |  | 
NCCc1c[nH]c(-c2ccc[nH]2)n1 | 14% | 0.93 | 5.86 | 9.03 | 12 | pKb [5]: 9.27; Intrinsic activity [8]: 0.74
Cc1ncc(CCN)[nH]1 | 15% |  |  |  |  | 
NCCc1c[nH]c(-c2ccccc2)n1 | 10% and 31% | 1 | 6.2 | 8.87 | 19 | pD'2 [12]: < 3; pKb [5]: 9.1; Intrinsic activity [10]: 0.86; Intrinsic activity [11]: 0.2
NCCc1c[nH]c(-c2ccco2)n1 | 47% | 1 | 6.37 | 9.16 | 23 | pD'2 [12]: < 3; pKb [5]: 9.28; Intrinsic activity [18]: 0.47; Intrinsic activity [11]: 0.36
NCCc1c[nH]cn1 |  |  | 6.7 | 9.09 |  | Intrinsic activity [10]: 1.06; Intrinsic activity [11]: 1
NCCc1c[nH]c(Cc2cccs2)n1 | 3% | 1 | 5.09 | 8.92 | 0.8 | pKb [9]: Agonist; Intrinsic activity [8]: 0.45
NCCc1c[nH]c(Cc2ccsc2)n1 | 4% | 1 | 5.26 | 8.97 | 0.9 | pKb [9]: Agonist; Intrinsic activity [10]: 0.4
NCCc1c[nH]c(-c2cncc(Br)c2)n1 | 70% | 1 | 6.54 | 9.03 |  | 

Compound | Relative activity [1] | Intrinsic activity [3] | pD2 [4] | pKb [6] | Relative activity [7] [%] | other results
NCCc1c[nH]c(-c2ccsc2)n1 | 66% | 1 | 6.52 | 9.13 | 19 | pD'2 [12]: < 3; pKb [5]: 9.01; Intrinsic activity [11]: 0.13; Intrinsic activity [8]: 0.43
NCCc1c[nH]c(-c2cccs2)n1 | 46% | 1 | 6.36 | 8.93 | 12 | pD'2 [12]: < 3; pKb [5]: 8.83; Intrinsic activity [11]: 0.25; Intrinsic activity [19]: 0.5
NCCc1c[nH]c(-c2cc3ccccc3c3ccccc23)n1 |  | 0 |  | 4.73 |  | 
NCCc1nccs1 | 45% | 1 | 6.36 | 9.17 | 18 | pKb [5]: 9.02; Intrinsic activity [10]: 1.02; Relative activity (Cavia porcellus): 20%
NCCc1c[nH]c(-c2cccc(I)c2)n1 | 96% | 1 | 6.68 | 9.28 | 47 | pD'2 [12]: 3.76; pKb [5]: 9.13; Intrinsic activity [10]: 0.49; Intrinsic activity [11]: 0
NCCc1c[nH]c(Cc2ccc(C(F)(F)F)cc2)n1 |  | 0 |  |  |  | PkB [6]: 4.53
NCCc1c[nH]c(-c2cccc(F)c2)n1 | 87% |  |  |  |  | 
CNCCc1ccccn1 | 8% |  |  |  |  | 
NCCc1c[nH]c(C(F)(F)F)n1 | 7% | 1 | 5.57 | 9.19 |  | Intrinsic activity [11]: 0.55
NCCc1c[nH]c(-c2ccc(C(F)(F)F)cc2)n1 | < 1% | 0.24 | 4.6 |  |  | pKb [20]: Active
NCCc1c[nH]c(Cc2cccc(C(F)(F)F)c2)n1 | < 1% | 0.28 | 4.57 |  |  | pKb [2]: Active
NCCc1c[nH]c(Cc2ccccc2C(F)(F)F)n1 |  | 0 |  | 3.55 |  | 
NCCc1c[nH]c(-c2cccc(Cl)c2)n1 | 81% |  |  |  |  | 
COc1cccc(-c2nc(CCN)c[nH]2)c1 | 40% |  |  |  |  | 
NCCc1c[nH]c(-c2ccccc2C(F)(F)F)n1 | < 1% | 0.26 | 4.47 |  |  | pKb [20]: Active
